Measured values taken from ChEMBL document CHEMBL3286209, “Synthesis and biological activities of novel pleuromutilin derivatives with a substituted thiadiazole moiety as potent drug-resistant bacteria inhibitors” (J Med Chem, 2014).
Values after ≈ are worked out from the molar mass of the structure shown.

Experiments:
[1] = Cmax in Sprague-Dawley rat at 15 mg/kg, po; type: ADME, organism-based; set-up: dose 15 mg/kg, route oral; conditions: in vivo
Procedure, shortened: (§1)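 Male SD rats, 220−250 g, 6−8 weeks old, n = 3, fasted overnight and for 6 h after dosing. Dosed in 5% Tween in water, 5 mg/kg iv or 15 mg/kg po. Serial retrobulbar blood samples into EDTA-K₂ tubes; plasma levels by HPLC. Parameters from mean plasma concentration by noncompartmental analysis.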

[2] = Clearance in Sprague-Dawley rat at 15 mg/kg, po; type: ADME, organism-based; set-up: dose 15 mg/kg, route oral; conditions: in vivo; procedure, shortened: as §1
Staphylococcus aureus [3] = assay: Antibacterial activity against methicillin-resistant Staphylococcus aureus at 320 ug/ml after 24 hrs by Oxford cup assay; type: functional; conditions: read-out: IZ
Procedure, shortened: (§2)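 Oxford cup diffusion using clinical isolates. Inocula are made in 0.9% saline to a McFarland standard and spread on nutrient agar. […] Inhibition zone diameter is measured after 24 h at 37 °C. Run in triplicate.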

Streptococcus agalactiae [4] = assay: Antibacterial activity against Streptococcus agalactiae after 48 hrs by agar dilution method; type: functional
Procedure, shortened: (§3)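 Agar dilution per NCCLS on Mueller–Hinton agar; compound in DMSO/water, 2-fold serial dilutions in distilled water, 2 mL dilution mixed into 18 mL hot agar. Clinical isolates from blood slants, adjusted to about 10⁵−10⁶ cfu/mL in 0.90% saline; 10 μL spotted. Incubated 36.5 °C for 48 h; MIC = lowest concentration giving complete growth inhibition. Triplicate runs.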

Escherichia coli [5] = assay: Antibacterial activity against Escherichia coli at 320 ug/ml after 24 hrs by Oxford cup assay; type: functional; conditions: read-out: IZ
Procedure, shortened: (§4)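 Oxford cup diffusion: saline inoculum set by McFarland standard, spread on nutrient agar plates. […] Inhibition zone measured after 24 h at 37 °C; triplicate.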

[6] = Elimination half life in Sprague-Dawley rat at 15 mg/kg, po; type: ADME, organism-based; set-up: dose 15 mg/kg, route oral; conditions: in vivo, read-out: beta t1/2 (converted); procedure, shortened: as §1
[7] = test system: Staphylococcus epidermidis; assay: Antibacterial activity against methicillin-resistant Staphylococcus epidermidis after 48 hrs by agar dilution method; type: functional
Procedure, shortened: (§5)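 Agar dilution per NCCLS using clinical isolates. Compound DMSO/water solutions are 2-fold serially diluted in water, then mixed 1:10 into hot Mueller–Hinton agar. Inocula come from blood slants, adjusted to about 10⁵−10⁶ cfu/mL in 0.90% saline, and spotted at 10 μL. Plates incubated at 36.5 °C for 48 h. MIC is the lowest concentration giving complete growth inhibition. Run in triplicate at pH 7.40.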

Streptococcus agalactiae [8] = assay: Antibacterial activity against Streptococcus agalactiae at 160 ug/ml after 24 hrs by Oxford cup assay; type: functional; conditions: read-out: IZ; procedure, shortened: as §4
[9] = Oral bioavailability in Sprague-Dawley rat at 15 mg/kg; type: ADME, organism-based; conditions: in vivo; procedure, shortened: as §1
Staphylococcus aureus [10] = assay: Antibacterial activity against methicillin-resistant Staphylococcus aureus at 160 ug/ml after 24 hrs by Oxford cup assay; type: functional; conditions: read-out: IZ; procedure, shortened: as §2
Staphylococcus aureus [11] = assay: Antibacterial activity against methicillin-resistant Staphylococcus aureus after 48 hrs by agar dilution method; type: functional; procedure, shortened: as §5
[12] = AUC (0 to infinity) in Sprague-Dawley rat at 5 mg/kg, iv; type: ADME, organism-based; set-up: time infinity, dose 5 mg/kg, route intravenous; conditions: plasma; procedure, shortened: as §1
[13] = Tmax in Sprague-Dawley rat at 15 mg/kg, po; type: ADME, organism-based; set-up: dose 15 mg/kg, route oral; conditions: in vivo; procedure, shortened: as §1
[14] = Cmax in Sprague-Dawley rat at 5 mg/kg, iv; type: ADME, organism-based; set-up: dose 5 mg/kg, route intravenous; conditions: in vivo; procedure, shortened: as §1
[15] = test system: Staphylococcus epidermidis; assay: Antibacterial activity against methicillin-resistant Staphylococcus epidermidis at 160 ug/ml after 24 hrs by Oxford cup assay; type: functional; conditions: read-out: IZ; procedure, shortened: as §2
Rattus norvegicus = assay: Volume of distribution at steady state in Sprague-Dawley rat at 15 mg/kg, po; type: ADME, organism-based; set-up: dose 15 mg/kg, route oral; conditions: in vivo; procedure, shortened: as §1
[16] = Mean residence time in Sprague-Dawley rat at 5 mg/kg, iv; type: ADME, organism-based; set-up: dose 5 mg/kg, route intravenous; conditions: in vivo; procedure, shortened: as §1
Escherichia coli [17] = assay: Antibacterial activity against Escherichia coli at 160 ug/ml after 24 hrs by Oxford cup assay; type: functional; conditions: read-out: IZ; procedure, shortened: as §4
Streptococcus agalactiae [18] = assay: Antibacterial activity against Streptococcus agalactiae at 320 ug/ml after 24 hrs by Oxford cup assay; type: functional; conditions: read-out: IZ; procedure, shortened: as §4
[19] = Elimination half life in Sprague-Dawley rat at 5 mg/kg, iv; type: ADME, organism-based; set-up: dose 5 mg/kg, route intravenous; conditions: in vivo, read-out: beta t1/2 (converted); procedure, shortened: as §1
[20] = Volume of distribution at steady state in Sprague-Dawley rat at 5 mg/kg, iv; type: ADME, organism-based; set-up: dose 5 mg/kg, route intravenous; conditions: in vivo, read-out: Vdss; procedure, shortened: as §1
[21] = Tmax in Sprague-Dawley rat at 5 mg/kg, iv; type: ADME, organism-based; set-up: dose 5 mg/kg, route intravenous; conditions: in vivo; procedure, shortened: as §1
[22] = AUC (0 to infinity) in Sprague-Dawley rat at 15 mg/kg, po; type: ADME, organism-based; set-up: time infinity, dose 15 mg/kg, route oral; conditions: plasma; procedure, shortened: as §1
[23] = test system: Staphylococcus epidermidis; assay: Antibacterial activity against methicillin-resistant Staphylococcus epidermidis at 320 ug/ml after 24 hrs by Oxford cup assay; type: functional; conditions: read-out: IZ; procedure, shortened: as §2
[24] = Mean residence time in Sprague-Dawley rat at 15 mg/kg, po; type: ADME, organism-based; set-up: dose 15 mg/kg, route oral; conditions: in vivo; procedure, shortened: as §1
[25] = Clearance in Sprague-Dawley rat at 5 mg/kg, iv; type: ADME, organism-based; set-up: dose 5 mg/kg, route intravenous; conditions: in vivo; procedure, shortened: as §1
Escherichia coli [26] = assay: Antibacterial activity against Escherichia coli after 48 hrs by agar dilution method; type: functional; procedure, shortened: as §3
[27] = Oral bioavailability in duck; type: ADME, organism-based; conditions: anas platyrhynchos, in vivo
[28] = Oral bioavailability in chicken; type: ADME, organism-based, Gallus gallus; conditions: in vivo

| SMILES | zone of inhibition at 320 µg/mL (Staphylococcus aureus [3]) [mm] | MIC (Streptococcus agalactiae [4]) [µg/mL] | zone of inhibition at 320 µg/mL (Escherichia coli [5]) [mm] | MIC [7] [µg/mL] | zone of inhibition at 160 µg/mL (Streptococcus agalactiae [8]) [mm] | zone of inhibition at 160 µg/mL (Staphylococcus aureus [10]) [mm] | MIC (Staphylococcus aureus [11]) [µg/mL] | zone of inhibition at 160 µg/mL [15] [mm] | zone of inhibition at 160 µg/mL (Escherichia coli [17]) [mm] | zone of inhibition at 320 µg/mL (Streptococcus agalactiae [18]) [mm] | zone of inhibition at 320 µg/mL [23] [mm] | MIC (Escherichia coli [26]) [µg/mL] | also measured |
| --- | --- | --- | --- | --- | --- | --- | --- | --- | --- | --- | --- | --- | --- |
| C=C[C@]1(C)C[C@@H](OC(=O)CSc2nnc(N)s2)[C@]2(C)[C@H](C)CC[C@]3(CCC(=O)[C@H]32)[C@@H](C)[C@@H]1O | 15.6 | 0.25 (≈ 0.506 µM) | 14.3 | 1 (≈ 2.03 µM) | 15 | 13 | 0.5 (≈ 1.01 µM) | 12.8 | 12.4 | 17.3 | 15.2 | 8 (≈ 16.2 µM) | Cmax [1]: 3070 ng/mL; CL/F [2]: 10.2 mL/min/kg; half-life [6]: 364 min; bioavailability [9]: 35.8%; AUC(0-inf) [12]: 15400 ng·h/mL; Tmax [13]: 45 min; Cmax [14]: 13600 ng/mL; Vdss (Rattus norvegicus): 5.14 L/kg; MRT [16]: 2.84 h; half-life [19]: 204 min; Vd [20]: 0.92 L/kg; Tmax [21]: 4.8 min; AUC(0-inf) [22]: 24600 ng·h/mL; MRT [24]: 8.42 h; clearance [25]: 5.41 mL/min/kg |
| C=C[C@]1(C)C[C@@H](OC(=O)CSc2nnc(NC(=O)CN3CCCCC3)s2)[C@]2(C)[C@H](C)CC[C@]3(CCC(=O)[C@H]32)[C@@H](C)[C@@H]1O | 18.8 | 0.5 (≈ 0.808 µM) | 13.3 | 1 (≈ 1.62 µM) | 13.5 | 13.8 | 0.5 (≈ 0.808 µM) | 14.5 | 11.7 | 17.7 | 17.4 | 16 (≈ 25.9 µM) | Cmax [1]: 4650 ng/mL; CL/F [2]: 10.4 mL/min/kg; half-life [6]: 359 min; bioavailability [9]: 39.7%; AUC(0-inf) [12]: 14100 ng·h/mL; Tmax [13]: 45 min; Cmax [14]: 11300 ng/mL; Vdss (Rattus norvegicus): 4.91 L/kg; MRT [16]: 2.88 h; half-life [19]: 233 min; Vd [20]: 1.02 L/kg; Tmax [21]: 4.8 min; AUC(0-inf) [22]: 24100 ng·h/mL; MRT [24]: 7.91 h; clearance [25]: 5.9 mL/min/kg |
| C=C[C@]1(C)C[C@@H](OC(=O)CSc2nnc(NC(=O)CN3CCOCC3)s2)[C@]2(C)[C@H](C)CC[C@]3(CCC(=O)[C@H]32)[C@@H](C)[C@@H]1O | 15.4 | 4 (≈ 6.44 µM) | 11.9 | 8 (≈ 12.9 µM) | 10.9 | 13.4 | 1 (≈ 1.61 µM) | 0 | 0 | 13.2 | 10.8 | ≥ 64 |  |
| C=C[C@]1(C)C[C@@H](OC(=O)CSc2nnc(NC(=O)CN3CCN(C)CC3)s2)[C@]2(C)[C@H](C)CC[C@]3(CCC(=O)[C@H]32)[C@@H](C)[C@@H]1O | 12 | 8 (≈ 12.6 µM) | 11.2 | 4 (≈ 6.31 µM) | 11.2 | 11 | 8 (≈ 12.6 µM) | 10.7 | 10.6 | 12.6 | 13.1 | 16 (≈ 25.2 µM) |  |
| CC[C@]1(C)C[C@@H](OC(=O)CSc2nnc(N)[nH]2)[C@]2(C)[C@H](C)CC[C@]3(CCC(=O)[C@H]32)[C@@H](C)[C@@H]1O [AZAMULIN] | 18 | 0.125 (≈ 0.261 µM) | 17.2 | 0.5 (≈ 1.04 µM) | 17.2 | 16.5 | 0.5 (≈ 1.04 µM) | 15.4 | 16 | 18.9 | 17 | 4 (≈ 8.36 µM) |  |
| C=C[C@]1(C)C[C@@H](OC(=O)CSCCN(CC)CC)[C@]2(C)[C@H](C)CC[C@]3(CCC(=O)[C@H]32)[C@@H](C)[C@@H]1O [TIAMULIN] | 17.2 | 0.5 (≈ 1.01 µM) | 15.8 | 2 (≈ 4.05 µM) | 14.6 | 16.9 | 0.5 (≈ 1.01 µM) | 13.9 | 13.6 | 16.1 | 15.6 | 16 (≈ 32.4 µM) |  |
| C=C[C@]1(C)C[C@@H](OC(=O)CSC(C)(C)CNC(=O)[C@H](N)C(C)C)[C@]2(C)[C@H](C)CC[C@]3(CCC(=O)[C@H]32)[C@@H](C)[C@@H]1O [VALNEMULIN] |  |  |  |  |  |  |  |  |  |  |  |  | bioavailability [27]: 36.7%; bioavailability [28]: 74% |
